Source: PubChem
FID counter = counter-screen for HCV NS3 helicase inhibitors: DNA intercalator displacement; DNA fluorescent intercalator displacement, fluorescence; inhibition, % at 7.9 µM; actives 0.17% (n = 290,000); AID 1845; in the data active = inhibition above about 37%;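 also: higher means more ethidium bromide displaced from hairpin DNA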
ANO1 activ = activates or potentiates the mouse TMEM16A chloride channel; actives 0.3% (n = 340,000); Q8BHY3; HEK293 TMEM16A/YFP-H148Q/I152L, iodide quench fluorescence; active compounds read low; B-score at 10 µM;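 active = fluorescence-ratio B-score plate-corrected deviation score at least 3 library SD below zero, with starting fluorescence score within 5 deviations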;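 also: channel opened by trigger with iodide after compound preincubation; score built on the fluorescence ratio of max minus min over baseline; more negative score means more quench and so TMEM16A activation or potentiation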
ANO1 block = mouse TMEM16A channel inhibition, primary screen; Q8BHY3; HEK293 TMEM16A/YFP iodide influx fluorescence, ionomycin; normalized B-score (activity score, 25-100; higher = stronger inhibition) at 10 µM; actives 1.2% (n = 310,000); AID 588511;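 active = ratio plate-corrected score three or more library SD toward inhibition, starting fluorescence score within five deviations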;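 also: score derived from kinetic fluorescence span divided by baseline fluorescence per well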
Apaf-1 inh = inhibitors of human Apaf-1 apoptosome. O14727. reconstituted apoptosome caspase-3 activity, DEVD-Rh110 fluorescence. inhibition, % at 20 µM. actives 0.71% (n = 330,000); active = inhibition of at least 40% at 20 µM
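Material: reconstituted apoptosome with Apaf-1, cytochrome c, caspase-9, procaspase-3, dATP; medium: pH 7.5 Hepes buffer with CHAPS, BSA, DTT; also added: cytochrome c and DEVD-Rh110 substrate; timing: 30 min plus 50 min, RT; signal: Rh110 fluorescence intensity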
UBC13 inh = blocks human UBC13 polyubiquitin chain formation; P61088; TR-FRET; inhibition, % at 20 µM; actives 0.47% (n = 330,000); AID 485273; in the data active = inhibition above about 45%, passing the limit was not always enough
Target sequence (P61088 whole entry, looked up): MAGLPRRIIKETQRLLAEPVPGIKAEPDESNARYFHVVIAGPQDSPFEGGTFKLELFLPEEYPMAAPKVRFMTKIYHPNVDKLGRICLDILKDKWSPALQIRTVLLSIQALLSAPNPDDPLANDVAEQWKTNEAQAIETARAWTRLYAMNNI
Casp3 UBC13 ctr = inhibits human caspase-3 in UBC13 counter-screen | shares compounds with UBC13 inh | Recombinant caspase-3, Caspase-Glo 3/7 luminescence, 60 min | inhibition, % at 20 µM | actives 4% (n = 1,400);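 active = mean inhibition across replicates above about 26%, limit read from the data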
Target sequence (P42574 whole entry, looked up): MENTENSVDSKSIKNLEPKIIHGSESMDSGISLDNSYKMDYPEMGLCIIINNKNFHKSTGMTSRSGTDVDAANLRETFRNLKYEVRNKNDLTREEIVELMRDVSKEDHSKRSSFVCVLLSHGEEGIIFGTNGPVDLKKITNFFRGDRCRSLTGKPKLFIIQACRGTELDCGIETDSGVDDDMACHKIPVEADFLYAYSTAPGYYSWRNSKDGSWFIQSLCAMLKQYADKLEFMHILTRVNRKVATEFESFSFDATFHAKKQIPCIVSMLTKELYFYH
UBC13 confirm = confirmation of human UBC13 polyubiquitin inhibitors. shares compounds with UBC13 inh. UBC13 polyubiquitination, TR-FRET, biochemical. inhibition, % at 10 µM. actives 68% (n = 1,400). AID 488859; in the data active = inhibition above about 45%
A number is an active result; . = inactive; / = not tested or not shown. Rows were chosen to be rich in hits. Some 2.4% of all compounds tested hit in one or more screens of this group.

SMILES | FID counter | ANO1 activ | ANO1 block | Apaf-1 inh | UBC13 inh | others
CN1CCN(c2ccc([N+](=O)[O-])c(N/N=C3\CN4CCC3CC4)c2)CC1 | 42 | . | . | . | .
Clc1ccc(CSC(Cn2ccnc2)c2ccc(Cl)cc2Cl)cc1 (centres undefined) | . | . | . | . | .
CCOC(=O)Cn1cc(C(=O)c2ccccc2)c2ccccc21 | . | . | . | . | .
CCCCn1c(=O)c(C(=O)Nc2ccccc2S(N)(=O)=O)c(O)c2ccccc21 | . | . | . | . | 53 | Casp3 UBC13 ctr=.;UBC13 confirm=.
COc1ccc(NC2=NCC(C)S2)cc1 (centres undefined) | . | . | . | . | .
Cc1cc(OCC(=O)N[C@H](C(=O)O)c2ccccc2)c2c3c(c(=O)oc2c1)CCC3 | . | -16 | . | . | .
CC1Oc2cc3c(-c4c(O)cc(O)c5c(O)c6c(cc45)OC(C)C(C)C6=O)c(O)cc(O)c3c(O)c2C(=O)C1C (centres undefined) | . | -9.1 | . | . | .
CC1(C)CN=C(NCc2ccccc2Cl)S1 | . | . | . | . | .
O=C1C(Cc2cnc[nH]2)NC(=S)N1c1ccccc1 (centres undefined) | . | / | . | . | 86 | Casp3 UBC13 ctr=.;UBC13 confirm=104
Cc1ccc(-c2ccc(=O)n(CC(=O)N3CCC4(CC3)OCCO4)n2)cc1 | . | . | . | . | .
Cc1ccc(CN2CCCN(Cc3ccc(Cl)cc3)S2(=O)=O)cc1 | . | / | . | . | .
CCn1nc(-c2ccccc2)nc2c(=O)n(C)c(=O)nc1-2 | . | . | . | 98 | .
COC(=O)C1=C(c2cccc(C#N)c2)C[C@@H]2CC[C@H]1N2C(=O)NCCOc1ccccc1Cl | / | . | / | . | .
CN1CC[C@@]2(C)c3cc(O)ccc3N(C)C2O1 (some centres undefined) | / | . | . | 92 | .
COc1ccc2c3c1O[C@H]1C(=O)CC[C@H]4[C@@H](C2)N(C)CC[C@]314 | / | . | / | . | .
C[C@]12CCC3C(CC[C@H]4C[C@@H](O)CC[C@]34C)C1CC[C@@H]2OC(=O)[C@H](N)CCCCN (some centres undefined) | / | . | / | . | 105 | Casp3 UBC13 ctr=.;UBC13 confirm=106
CCCCCn1c(=O)c(C(=O)Nc2ccccc2S(N)(=O)=O)c(O)c2ccccc21 | . | . | . | . | .
COC(=O)C1=C(c2ccc(OC)c(OC)c2)C[C@@H]2CC[C@H]1N2C(=O)NCc1cc(C)oc1C(F)(F)F | / | . | / | . | .
Clc1ccc(CO/N=C(\Cn2ccnc2)c2ccc(Cl)cc2Cl)c(Cl)c1 | / | / | . | . | 51
COc1ccc(CNC(C)Cc2cccs2)cc1 (centres undefined) | . | -27 | . | . | .
Cc1ccc(N2C(=O)NC(=O)/C(=C\c3ccoc3)C2=O)cc1 | . | -4.6 | . | . | .
CC1(C)C[C@H]2C=C(C=O)[C@]3(C=O)C[C@]3(C)[C@H]2C1 | . | . | 100 | . | .
CNCC(O)c1cc(OCc2ccccc2)c(OCc2ccccc2)cc1F (centres undefined) | / | . | . | . | 53 | Casp3 UBC13 ctr=.;UBC13 confirm=.
CSc1ccc(C(=O)C2CCCN(Cc3cc4ccccc4[nH]3)C2)cc1 (centres undefined) | . | . | 25 | . | .
CN1CCN(c2cccc3c2C(=O)c2ccccc2C3=O)CC1 | 60 | . | / | / | /
SMILES | FID counter | ANO1 activ | ANO1 block | Apaf-1 inh | UBC13 inh | others
O=C1NC(=O)C2C1C1(Cl)C(Cl)=C(Cl)C2(Cl)C1(Cl)Cl (centres undefined) | / | . | / | / | /
Cc1ccc2c(c1)C1CN(C)CCC1N2C(=O)CCCN1C(=O)c2cccc3cccc(c23)C1=O (centres undefined) | . | . | . | . | 89 | Casp3 UBC13 ctr=.;UBC13 confirm=101
O=C(Cn1ccc2ccccc2c1=O)NCC(=O)N1CCC2(CC1)OCCO2 | . | . | . | . | .
CC(C)NC(=O)Cn1cc(C(=O)c2ccccc2F)c2ccccc21 | . | -5.3 | . | . | .
CCNc1cc(N2CCN(C)CC2)ccc1[N+](=O)[O-] | . | . | . | . | .
Clc1ccc(COC(Cn2ccnc2)c2ccc(Cl)cc2Cl)cc1 (centres undefined) | . | . | . | . | 50 | Casp3 UBC13 ctr=.;UBC13 confirm=.
CCCOC(=O)c1ccc(-[n+]2c(-c3ccccc3)cc(-c3ccccc3)cc2-c2ccccc2)cc1 | / | -5.7 | 100 | 47 | .
CCN1C(=O)C(=Cc2ccc(N3CCOCC3)o2)C(=O)N(CC)C1=S | . | -5.5 | . | . | .
c1ccc(Cn2ccnc2)cc1 | . | . | . | . | .
COC1/C=C/C=C(\C)Cc2cc(O)c(Cl)c(c2)N(C)C(=O)CC(OC(=O)C(C)C)C2(C)OC2C(C)C2CC1(O)NC(=O)O2 (centres undefined) | / | -5 | / | / | /
COc1ccc(-[n+]2c(-c3ccccc3)cc(-c3ccc(C)cc3)cc2-c2ccccc2)cc1 | . | . | 100 | . | .
CCOP(=O)(OCC)C(NC(=O)c1cccc([N+](=O)[O-])c1)C(Cl)(Cl)Cl (centres undefined) | . | . | . | . | .
Nc1c(C(=O)NCc2ccco2)c2nc3ccccc3nc2n1CCN1CCCCC1 | . | . | . | . | .
CC1(C)CSC(=NCc2ccccc2)N1 | . | -6.4 | . | . | .
CC[C@H](C)/C=C(C)/C=C/C1=CC2=C(Cl)C(=O)[C@@](C)(OC(C)=O)C(=O)C2=CO1 | / | . | . | . | .
COC(=O)C1C=C2c3cccc4[nH]cc(c34)CC2N(C)C1 (centres undefined) | . | / | / | 56 | .
ClC1=C(Cl)C2(Cl)C3C(Cl)C=CC3C1(Cl)C2(Cl)Cl (centres undefined) | / | -16 | / | . | .
CCCNC(=O)N1[C@H]2CC[C@@H]1C(C(=O)OC)=C(c1cccc(OC)c1OC)C2 | / | . | . | . | .
COC(=O)C1=C(c2ccc(F)cc2OCc2ccccc2)C[C@@H]2CC[C@H]1N2C(=O)N1CCC(O)(c2ccc(Cl)cc2)CC1 | / | . | / | . | .
Brc1ccc(-[n+]2c(-c3ccccc3)cc(-c3ccccc3)cc2-c2ccccc2)cc1 | / | . | 100 | . | .
O=C(O)c1ccc(-[n+]2c(-c3ccccc3)cc(-c3ccccc3)cc2-c2ccccc2)cc1 | / | . | . | . | .
Cc1ccc(C(=O)N[C@@H](C)CN2C3=NC[C@@H](Cc4ccccc4)N3C[C@H]2Cc2ccc(O)cc2)cc1Br | . | / | . | . | 77 | Casp3 UBC13 ctr=.;UBC13 confirm=76
CC(N)C(=O)NC1C2C(=C(O)CC(O)C2O)C(=O)OC1(C)C(Cl)Cl (centres undefined) | / | . | / | / | /
